What all share (format): functional, cell-based
Assay [1] concerns the target T1, Extracellular calcium-sensing receptor (Rattus norvegicus, UniProt P48442).
T1 sequence (P48442 whole entry): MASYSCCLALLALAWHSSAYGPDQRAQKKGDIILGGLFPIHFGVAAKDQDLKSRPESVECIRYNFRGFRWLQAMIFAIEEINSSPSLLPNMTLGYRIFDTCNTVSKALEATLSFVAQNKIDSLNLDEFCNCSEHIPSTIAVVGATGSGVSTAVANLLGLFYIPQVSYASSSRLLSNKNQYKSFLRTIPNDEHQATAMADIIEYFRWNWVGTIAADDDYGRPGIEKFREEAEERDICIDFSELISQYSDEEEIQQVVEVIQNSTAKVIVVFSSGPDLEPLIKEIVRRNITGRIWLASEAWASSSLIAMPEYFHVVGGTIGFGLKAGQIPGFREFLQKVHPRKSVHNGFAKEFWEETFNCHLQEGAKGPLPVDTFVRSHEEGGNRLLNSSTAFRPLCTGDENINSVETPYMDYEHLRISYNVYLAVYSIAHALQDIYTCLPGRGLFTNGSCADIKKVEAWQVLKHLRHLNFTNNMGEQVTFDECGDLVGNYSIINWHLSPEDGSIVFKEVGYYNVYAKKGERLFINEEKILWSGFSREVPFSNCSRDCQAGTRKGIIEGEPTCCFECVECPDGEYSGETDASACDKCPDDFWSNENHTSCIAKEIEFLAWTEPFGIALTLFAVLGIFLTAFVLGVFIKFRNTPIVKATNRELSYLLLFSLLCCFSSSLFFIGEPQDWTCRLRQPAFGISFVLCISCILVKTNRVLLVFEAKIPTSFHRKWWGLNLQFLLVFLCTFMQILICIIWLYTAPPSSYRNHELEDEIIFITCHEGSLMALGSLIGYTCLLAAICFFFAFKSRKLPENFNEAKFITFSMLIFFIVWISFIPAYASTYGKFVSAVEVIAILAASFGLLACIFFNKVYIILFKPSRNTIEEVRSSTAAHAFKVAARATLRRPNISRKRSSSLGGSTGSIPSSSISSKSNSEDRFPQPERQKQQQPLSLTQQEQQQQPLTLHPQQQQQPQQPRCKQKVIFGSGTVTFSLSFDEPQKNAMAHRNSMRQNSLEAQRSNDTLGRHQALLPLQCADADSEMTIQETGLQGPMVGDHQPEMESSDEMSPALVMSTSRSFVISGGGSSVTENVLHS
Briefly: Activity at rat CaSR in CHO cells assessed as inhibition of calcium ion-induced [3H]inositol phosphate accumulation. An outline of the steps: (§1)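 CHO cells stably transfected with rat CaSR, grown in basal Ham's F-12 (0.3 mM Ca2+, 0.6 mM Mg2+). Overnight labelling with myo-[3H]inositol (0.5 µCi/mL). Cells washed, then 15 min at 37°C in basal medium with 10 mM LiCl, then 30 min at 37°C with 9 mM Ca2+ plus compound (10 mM ethanol stock diluted in medium). Reaction stopped with HClO4; [3H]IP isolated by ion exchange.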

The target of assay [2] is T2, Extracellular calcium-sensing receptor (Rattus norvegicus) (UniProt P48442).
T2 sequence (whole entry): T1 sequence (P48442 whole entry)
As to the kind of experiment: Activity at rat CaSR in CHO cells assessed as inhibition of calcium ion-induced [3H]inositol phosphate accumulation at 10 uM. In outline:
as §1

Assay [3] has as its target T2, Extracellular calcium-sensing receptor (Rattus norvegicus). As to the kind of experiment: Activity at rat CaSR in CHO cells assessed as inhibition of calcium ion-induced [3H]inositol phosphate accumulation at 1 uM. In outline: as §1

As a reminder, the IC50 is the concentration needed to halve the response being measured. As a reminder, the inhibition is the relative decrease from the control value, in per cent.

Calls of active or inactive are those of the source. The calls are words filed in the database; no cut-off is given here.

On to `CC(C)(Cc1ccc2ccccc2c1)NC[C@@H](O)COc1cccc(Cl)c1C#N`, for which the IC50 in assay [1] is 460 nM. Further, the inhibition turned out to be 87% in assay [2] and 77% in assay [3].
For `C[C@@H](N[C@H]1CCCC[C@@H]1NC(=O)c1ccc(OC(F)(F)F)cc1)c1cccc2ccccc12`, the IC50 in assay [1] is 250 nM. Further, the inhibition in assay [2] came to 100%.
`C[C@@H](N[C@H]1CCCC[C@@H]1NS(=O)(=O)c1ccc(OC(F)(F)F)cc1)c1cccc2ccccc12`: the IC50 in assay [1] worked out at 2600 nM. The inhibition in assay [2] came out at 90%.
As for `C[C@@H](N[C@@H]1CCCC[C@H]1NC(=O)c1ccc(OC(F)(F)F)cc1)c1cccc2ccccc12`, the IC50 in assay [1] stood at 1700 nM. In addition, in assay [2], the inhibition worked out at 95%.
With `COc1ccc(S(=O)(=O)N[C@@H]2CCCC[C@H]2NC(C)c2cccc3ccccc23)cc1` (some centres undefined), the IC50 in assay [1] was 8000 nM. For the same compound, the inhibition in assay [2] worked out at 62%; in assay [3], 12%.
As to `CC(N[C@@H]1CCCC[C@H]1NS(=O)(=O)c1ccc(C(F)(F)F)cc1)c1cccc2ccccc12` (some centres undefined), in assay [2], the inhibition worked out at 75%.
For `CC(N[C@@H]1CCCC[C@H]1NS(=O)(=O)c1ccc(Cl)cc1)c1cccc2ccccc12` (some centres undefined), the inhibition in assay [2] is 73%.
Same read-out and setting: the figure for `C[C@@H](N[C@@H]1CCCC[C@H]1NS(=O)(=O)c1ccc(OC(F)(F)F)cc1)c1cccc2ccccc12` is 32%; for `C[C@H](N[C@@H]1CCCC[C@H]1NC(=O)c1ccc(OC(F)(F)F)cc1)c1cccc2ccccc12` it is 22%.
Regarding `C[C@H](N[C@@H]1CCCC[C@H]1NS(=O)(=O)c1ccc(OC(F)(F)F)cc1)c1cccc2ccccc12`, the inhibition result in assay [2] was “inactive”.
On the same count and under the same terms, the entry for `C[C@H](N[C@H]1CCCC[C@@H]1NC(=O)c1ccc(OC(F)(F)F)cc1)c1cccc2ccccc12` is “inactive”.
Still for that read-out and setting: the figure for `C[C@H](N[C@H]1CCCC[C@@H]1NS(=O)(=O)c1ccc(OC(F)(F)F)cc1)c1cccc2ccccc12` is 20%.
For the compound `CC(N[C@@H]1CCCC[C@H]1NS(=O)(=O)c1ccc(OC(F)(F)F)cc1)c1cccc2ccccc12` (relative stereo), the IC50 in assay [1] worked out at 5400 nM. Also, the inhibition amounted to 78% in assay [2] and 8% in assay [3].
With `CC(N[C@@H]1CCCC[C@H]1NC(=O)c1ccc(OC(F)(F)F)cc1)c1cccc2ccccc12` (relative stereo), in assay [1], the concentration for half-maximal inhibition (IC50) amounted to 900 nM. The inhibition came out at 95% in assay [2] and 50% in assay [3].
`CC(N[C@@H]1CCCC[C@H]1NC(=O)Oc1ccccc1)c1cccc2ccccc12` (relative stereo): the inhibition in assay [2] was found to be 1%.
Turning to `CC(N[C@@H]1CCCC[C@H]1NC(=O)c1cc2ccccc2[nH]1)c1cccc2ccccc12` (relative stereo), in assay [3], the inhibition is 33%.
`CC(N[C@@H]1CCCC[C@H]1NC(=O)c1ccc(Cl)c(Cl)c1)c1cccc2ccccc12` (relative stereo): the inhibition in assay [2] turned out to be 103%; in assay [3] it was 82%.
On to `CC(N[C@@H]1CCCC[C@H]1NC(=O)c1ccc(Cl)cc1)c1cccc2ccccc12` (relative stereo), for which the inhibition came out at 106% in assay [2] and 90% in assay [3].
For `CC(N[C@@H]1CCCC[C@H]1NC(=O)c1ccccc1)c1cccc2ccccc12` (relative stereo), the inhibition was determined as 78% in assay [2] and 33% in assay [3].
For `CC(N[C@@H]1CCCC[C@H]1NC(=O)c1ccccc1C(F)(F)F)c1cccc2ccccc12` (relative stereo), the inhibition in assay [3] amounted to 36%.
For `CC(N[C@@H]1CCCC[C@H]1NC(=O)c1ccccc1Cl)c1cccc2ccccc12` (relative stereo), the inhibition is 68% in assay [2] and 19% in assay [3].
In the case of `CC(N[C@@H]1CCCC[C@H]1NC(=O)c1ccccn1)c1cccc2ccccc12` (relative stereo), the figures for the inhibition in assay [2] and in assay [3] were 76% and 35%, respectively.
Turning to `CC(N[C@@H]1CCCC[C@H]1NS(=O)(=O)c1ccc(Cl)c(Cl)c1)c1cccc2ccccc12` (relative stereo), the inhibition in assay [2] stood at 60%.
Take `CC(N[C@@H]1CCCC[C@H]1NS(=O)(=O)c1ccc(Cl)c(Cl)c1Cl)c1cccc2ccccc12` (relative stereo): the inhibition in assay [2] is 59%.
Turning to `CC(N[C@@H]1CCCC[C@H]1NS(=O)(=O)c1ccc([N+](=O)[O-])cc1)c1ccc2ccccc2c1` (relative stereo), the figures for the inhibition in assay [2] and in assay [3] were 20% and 1%, respectively.
Regarding `CC(N[C@@H]1CCCC[C@H]1NS(=O)(=O)c1ccc([N+](=O)[O-])cc1)c1cccc2ccccc12` (relative stereo), the inhibition in assay [2] came to 56%.
On to `CC(N[C@@H]1CCCC[C@H]1NS(=O)(=O)c1cccc(C(F)(F)F)c1)c1cccc2ccccc12` (relative stereo), for which, in assay [2], the inhibition is 44%.
For `CC(N[C@@H]1CCCC[C@H]1NS(=O)(=O)c1cccc(Cl)c1)c1cccc2ccccc12` (relative stereo), in assay [2], the inhibition came to 60%.
Consider `CC(N[C@H]1CCCC[C@@H]1NS(=O)(=O)c1ccc([N+](=O)[O-])cc1)c1ccc(-c2ccccc2)cc1` (relative stereo), for which the inhibition in assay [2] is 7%.
Regarding `COc1ccc(OC)c(S(=O)(=O)N[C@@H]2CCCC[C@H]2NC(C)c2cccc3ccccc23)c1` (relative stereo), the inhibition in assay [2] came to 0%.
Take `O=[N+]([O-])c1ccc(S(=O)(=O)N[C@@H]2CCCC[C@H]2NCc2cccc3ccccc23)cc1` (relative stereo): the inhibition in assay [2] is 6%; in assay [3], 1%.

The record behind these values is ChEMBL document CHEMBL1145339, “N1-Benzoyl-N2-[1-(1-naphthyl)ethyl]-trans-1,2-diaminocyclohexanes: Development of 4-chlorophenylcarboxamide (calhex 231) as a new calcium sensing receptor ligand demonstrating potent calcilytic activity” (J Med Chem, 2006).
